Inhibition and fold change (FC) data for 3 compounds are collected here from ChEMBL document CHEMBL5653631, “A Potent and Selective ULK1 Inhibitor Suppresses Autophagy and Sensitizes Cancer Cells to Nutrient Stress” (iScience, 2018).

Experiment [1] deals with Protein kinase C theta type (Homo sapiens) (UniProt Q04759). The experiment can be described thus: Inhibition of human recombinant PKCt at 40 nM in presence of ATP by radiometric assay relative to control.
The target of experiment [2] is Calcium/calmodulin-dependent protein kinase type II subunit alpha (Homo sapiens) (UniProt Q9UQM7). The experiment can be described thus: Inhibition of human recombinant CaMK2a at 40 nM in presence of ATP by radiometric assay relative to control.
In experiment [3] the target is Ephrin type-A receptor 7 (Homo sapiens) (UniProt Q15375). The experiment is described as follows: Inhibition of human recombinant EphA7 at 40 nM related to control ULK1.
Experiment [4] deals with Tyrosine-protein kinase Lyn (Homo sapiens) (UniProt P07948). The experiment is described as follows: Inhibition of human recombinant LYN at 40 nM related to control ULK1.
Experiment [5] addresses Serine/threonine-protein kinase ATR (Homo sapiens) (UniProt Q13535). The experiment is described as follows: Inhibition of human recombinant ATR at 40 nM in presence of ATP by radiometric assay relative to control. The method in brief:
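Panel of 327 recombinant human kinases, each assayed in vitro by radiometric activity assay in duplicate at a single inhibitor concentration per compound, chosen with reference to its ULK1 inhibition. Activity remaining was expressed as percent of vehicle control, and percent inhibition was calculated as 100 minus percent activity remaining.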

For experiment [6], the target named is Serine/threonine-protein kinase PRP4 homolog (Homo sapiens) (UniProt Q13523). The experiment is described as follows: Inhibition of human recombinant PRP4 at 40 nM in presence of ATP by radiometric assay relative to control.
In experiment [7] the target is Tyrosine-protein kinase Yes (Homo sapiens) (UniProt P07947). The experiment is described as follows: Inhibition of human recombinant YES at 500 nM related to control ULK1.
The target in experiment [8] is Death-associated protein kinase 2 (Homo sapiens) (UniProt Q9UIK4). The experiment is described as follows: Inhibition of human recombinant DAPK2 at 500 nM in presence of ATP by radiometric assay relative to control.
In experiment [9] the target is T1, Calcium/calmodulin-dependent protein kinase type IV (Homo sapiens) (UniProt Q16566).
T1 sequence (whole entry): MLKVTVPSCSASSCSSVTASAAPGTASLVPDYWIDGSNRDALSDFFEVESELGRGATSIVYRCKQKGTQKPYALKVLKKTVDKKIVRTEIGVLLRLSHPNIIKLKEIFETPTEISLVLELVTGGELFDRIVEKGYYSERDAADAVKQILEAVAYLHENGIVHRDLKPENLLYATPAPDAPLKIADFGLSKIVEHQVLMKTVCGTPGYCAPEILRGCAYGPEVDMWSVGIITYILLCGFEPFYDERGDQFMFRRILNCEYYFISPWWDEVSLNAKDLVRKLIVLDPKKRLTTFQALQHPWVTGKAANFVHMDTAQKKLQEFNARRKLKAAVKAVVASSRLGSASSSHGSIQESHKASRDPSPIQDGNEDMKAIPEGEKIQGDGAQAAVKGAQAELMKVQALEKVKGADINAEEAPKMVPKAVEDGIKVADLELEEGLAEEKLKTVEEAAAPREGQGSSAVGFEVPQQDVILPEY
The experiment is described as follows: Inhibition of human recombinant CaMK4 at 500 nM related to control ULK1.

Experiment [10] has as its target T2, Serine/threonine-protein kinase Sgk3 (Homo sapiens) (UniProt Q96BR1).
T2 sequence (whole entry): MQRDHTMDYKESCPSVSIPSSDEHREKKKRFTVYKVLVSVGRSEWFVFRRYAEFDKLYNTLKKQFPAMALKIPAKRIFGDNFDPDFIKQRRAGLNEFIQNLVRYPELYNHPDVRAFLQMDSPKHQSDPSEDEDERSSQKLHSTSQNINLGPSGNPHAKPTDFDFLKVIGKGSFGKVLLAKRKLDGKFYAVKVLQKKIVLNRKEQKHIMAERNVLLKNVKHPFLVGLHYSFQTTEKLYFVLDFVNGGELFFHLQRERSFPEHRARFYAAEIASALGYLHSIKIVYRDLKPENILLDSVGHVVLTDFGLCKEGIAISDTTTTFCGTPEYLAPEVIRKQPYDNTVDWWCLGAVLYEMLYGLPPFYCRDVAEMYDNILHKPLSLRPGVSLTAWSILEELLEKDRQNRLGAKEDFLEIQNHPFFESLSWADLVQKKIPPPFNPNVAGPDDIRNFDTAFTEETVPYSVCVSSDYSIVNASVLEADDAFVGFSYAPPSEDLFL
The experiment is described as follows: Inhibition of human recombinant SGK3 at 500 nM related to control ULK1.

The species named for another experiment is Homo sapiens. The experiment is described as follows: Inhibition of human recombinant p70S6K at 500 nM in presence of ATP by radiometric assay relative to control.
For experiment [11], the target named is T3, Mitogen-activated protein kinase kinase kinase kinase 2 (Homo sapiens) (UniProt Q12851).
T3 sequence (whole entry): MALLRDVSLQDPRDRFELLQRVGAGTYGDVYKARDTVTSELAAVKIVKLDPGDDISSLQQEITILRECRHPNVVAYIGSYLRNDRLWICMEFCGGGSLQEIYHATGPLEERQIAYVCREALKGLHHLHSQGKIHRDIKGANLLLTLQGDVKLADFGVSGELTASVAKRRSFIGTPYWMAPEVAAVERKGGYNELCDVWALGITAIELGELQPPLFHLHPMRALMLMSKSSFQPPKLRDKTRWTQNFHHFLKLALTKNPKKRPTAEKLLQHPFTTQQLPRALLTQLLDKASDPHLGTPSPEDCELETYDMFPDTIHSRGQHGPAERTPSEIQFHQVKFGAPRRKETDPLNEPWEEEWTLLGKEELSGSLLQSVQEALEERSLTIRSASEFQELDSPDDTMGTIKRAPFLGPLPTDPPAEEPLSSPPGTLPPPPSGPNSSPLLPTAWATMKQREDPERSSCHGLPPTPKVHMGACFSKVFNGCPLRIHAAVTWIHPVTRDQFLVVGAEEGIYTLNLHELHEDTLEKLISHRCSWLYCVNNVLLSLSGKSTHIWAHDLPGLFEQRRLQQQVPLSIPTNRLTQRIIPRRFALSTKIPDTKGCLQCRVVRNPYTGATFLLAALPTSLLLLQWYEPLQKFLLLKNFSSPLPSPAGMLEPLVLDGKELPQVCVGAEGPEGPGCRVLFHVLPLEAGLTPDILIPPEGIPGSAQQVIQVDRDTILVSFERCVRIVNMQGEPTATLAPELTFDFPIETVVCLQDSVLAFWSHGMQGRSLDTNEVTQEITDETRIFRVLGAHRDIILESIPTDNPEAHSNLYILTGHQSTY
The experiment is described as follows: Inhibition of human recombinant GCK at 500 nM related to control ULK1.

Experiment [12] addresses Serine/threonine-protein kinase SIK2 (Homo sapiens) (UniProt Q9H0K1). The experiment can be described thus: Inhibition of human recombinant QIK at 15 nM related to control ULK1.
The target in experiment [13] is RAC-alpha serine/threonine-protein kinase (Homo sapiens) (UniProt P31749). The experiment is described as follows: Inhibition of human recombinant AKT1 at 15 nM related to control ULK1.
RAC-alpha serine/threonine-protein kinase (Homo sapiens), sequence (P31749 whole entry): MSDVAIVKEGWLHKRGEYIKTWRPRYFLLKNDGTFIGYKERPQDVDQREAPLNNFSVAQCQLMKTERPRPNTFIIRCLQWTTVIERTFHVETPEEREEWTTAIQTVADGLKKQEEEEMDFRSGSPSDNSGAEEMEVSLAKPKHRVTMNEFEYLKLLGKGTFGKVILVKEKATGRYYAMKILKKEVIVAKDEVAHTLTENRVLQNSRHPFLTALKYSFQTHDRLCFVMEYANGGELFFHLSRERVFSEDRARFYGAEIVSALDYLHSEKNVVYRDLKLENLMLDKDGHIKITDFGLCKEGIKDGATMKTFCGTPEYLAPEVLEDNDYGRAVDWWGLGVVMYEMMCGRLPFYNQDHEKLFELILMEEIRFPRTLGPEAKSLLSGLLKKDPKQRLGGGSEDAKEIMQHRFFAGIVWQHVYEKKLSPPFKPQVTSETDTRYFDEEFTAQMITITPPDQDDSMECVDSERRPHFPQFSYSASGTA

Serine/threonine-protein kinase PRP4 homolog (Homo sapiens), sequence (Q13523 whole entry): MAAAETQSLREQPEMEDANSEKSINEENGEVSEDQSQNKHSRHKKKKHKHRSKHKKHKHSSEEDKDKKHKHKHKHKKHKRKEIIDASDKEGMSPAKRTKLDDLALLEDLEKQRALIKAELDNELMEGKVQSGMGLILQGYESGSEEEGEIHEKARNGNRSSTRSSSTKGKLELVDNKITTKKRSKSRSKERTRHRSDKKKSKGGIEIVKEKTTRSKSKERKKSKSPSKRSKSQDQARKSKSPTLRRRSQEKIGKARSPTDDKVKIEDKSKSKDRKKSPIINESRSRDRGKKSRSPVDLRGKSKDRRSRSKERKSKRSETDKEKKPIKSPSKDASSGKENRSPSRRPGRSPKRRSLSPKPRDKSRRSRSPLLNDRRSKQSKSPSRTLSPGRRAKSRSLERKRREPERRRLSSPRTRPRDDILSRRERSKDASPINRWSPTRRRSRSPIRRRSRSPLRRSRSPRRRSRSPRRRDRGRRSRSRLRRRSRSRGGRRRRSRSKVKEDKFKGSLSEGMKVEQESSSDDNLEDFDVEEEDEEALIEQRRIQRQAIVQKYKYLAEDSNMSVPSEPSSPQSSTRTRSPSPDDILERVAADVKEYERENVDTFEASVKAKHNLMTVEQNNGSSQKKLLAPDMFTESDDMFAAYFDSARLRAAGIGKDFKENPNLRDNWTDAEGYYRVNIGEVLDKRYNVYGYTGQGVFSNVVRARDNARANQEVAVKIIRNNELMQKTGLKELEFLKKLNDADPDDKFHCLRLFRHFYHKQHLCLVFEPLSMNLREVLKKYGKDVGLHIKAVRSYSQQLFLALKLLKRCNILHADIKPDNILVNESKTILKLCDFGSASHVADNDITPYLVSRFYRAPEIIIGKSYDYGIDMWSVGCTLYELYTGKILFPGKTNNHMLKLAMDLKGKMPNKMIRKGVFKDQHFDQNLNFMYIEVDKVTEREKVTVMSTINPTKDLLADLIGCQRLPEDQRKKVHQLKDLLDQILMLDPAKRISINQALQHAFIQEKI
Tyrosine-protein kinase Yes (Homo sapiens), sequence (P07947 2-543 limits assumed): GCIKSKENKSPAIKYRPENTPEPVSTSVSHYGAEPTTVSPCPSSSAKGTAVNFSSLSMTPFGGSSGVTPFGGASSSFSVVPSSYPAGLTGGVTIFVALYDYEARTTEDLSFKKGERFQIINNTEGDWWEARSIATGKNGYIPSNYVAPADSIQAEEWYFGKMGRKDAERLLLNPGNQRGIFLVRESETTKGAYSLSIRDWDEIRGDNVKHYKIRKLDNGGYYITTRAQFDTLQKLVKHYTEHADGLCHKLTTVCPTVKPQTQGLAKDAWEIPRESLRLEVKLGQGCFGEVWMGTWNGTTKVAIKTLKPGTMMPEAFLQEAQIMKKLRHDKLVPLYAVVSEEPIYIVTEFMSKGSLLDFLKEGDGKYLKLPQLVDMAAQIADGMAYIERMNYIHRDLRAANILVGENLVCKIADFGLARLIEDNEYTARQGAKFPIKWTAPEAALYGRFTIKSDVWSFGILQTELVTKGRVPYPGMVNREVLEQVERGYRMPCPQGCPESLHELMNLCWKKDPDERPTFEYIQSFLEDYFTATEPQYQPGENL
Protein kinase C theta type (Homo sapiens), sequence (Q04759 whole entry, looked up): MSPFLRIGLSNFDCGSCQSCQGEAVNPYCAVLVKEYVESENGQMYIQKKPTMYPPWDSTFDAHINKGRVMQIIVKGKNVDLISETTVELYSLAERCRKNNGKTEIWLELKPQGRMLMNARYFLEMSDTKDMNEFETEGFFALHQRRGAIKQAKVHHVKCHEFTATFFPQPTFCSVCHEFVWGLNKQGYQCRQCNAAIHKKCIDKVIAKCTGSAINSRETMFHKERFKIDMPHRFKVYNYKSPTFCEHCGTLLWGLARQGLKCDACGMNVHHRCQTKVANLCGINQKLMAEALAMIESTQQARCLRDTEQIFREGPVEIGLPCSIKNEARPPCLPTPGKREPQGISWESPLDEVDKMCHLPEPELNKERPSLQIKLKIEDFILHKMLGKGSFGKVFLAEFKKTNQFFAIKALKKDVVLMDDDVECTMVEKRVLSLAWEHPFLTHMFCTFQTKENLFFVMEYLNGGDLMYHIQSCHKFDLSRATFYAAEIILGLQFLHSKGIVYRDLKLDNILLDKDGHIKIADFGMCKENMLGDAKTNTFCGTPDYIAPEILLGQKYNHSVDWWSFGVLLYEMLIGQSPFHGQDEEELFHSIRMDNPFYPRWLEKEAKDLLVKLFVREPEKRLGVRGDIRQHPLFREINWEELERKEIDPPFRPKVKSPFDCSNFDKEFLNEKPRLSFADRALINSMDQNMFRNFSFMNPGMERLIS
Ephrin type-A receptor 7 (Homo sapiens), sequence (Q15375 28-998 limits assumed): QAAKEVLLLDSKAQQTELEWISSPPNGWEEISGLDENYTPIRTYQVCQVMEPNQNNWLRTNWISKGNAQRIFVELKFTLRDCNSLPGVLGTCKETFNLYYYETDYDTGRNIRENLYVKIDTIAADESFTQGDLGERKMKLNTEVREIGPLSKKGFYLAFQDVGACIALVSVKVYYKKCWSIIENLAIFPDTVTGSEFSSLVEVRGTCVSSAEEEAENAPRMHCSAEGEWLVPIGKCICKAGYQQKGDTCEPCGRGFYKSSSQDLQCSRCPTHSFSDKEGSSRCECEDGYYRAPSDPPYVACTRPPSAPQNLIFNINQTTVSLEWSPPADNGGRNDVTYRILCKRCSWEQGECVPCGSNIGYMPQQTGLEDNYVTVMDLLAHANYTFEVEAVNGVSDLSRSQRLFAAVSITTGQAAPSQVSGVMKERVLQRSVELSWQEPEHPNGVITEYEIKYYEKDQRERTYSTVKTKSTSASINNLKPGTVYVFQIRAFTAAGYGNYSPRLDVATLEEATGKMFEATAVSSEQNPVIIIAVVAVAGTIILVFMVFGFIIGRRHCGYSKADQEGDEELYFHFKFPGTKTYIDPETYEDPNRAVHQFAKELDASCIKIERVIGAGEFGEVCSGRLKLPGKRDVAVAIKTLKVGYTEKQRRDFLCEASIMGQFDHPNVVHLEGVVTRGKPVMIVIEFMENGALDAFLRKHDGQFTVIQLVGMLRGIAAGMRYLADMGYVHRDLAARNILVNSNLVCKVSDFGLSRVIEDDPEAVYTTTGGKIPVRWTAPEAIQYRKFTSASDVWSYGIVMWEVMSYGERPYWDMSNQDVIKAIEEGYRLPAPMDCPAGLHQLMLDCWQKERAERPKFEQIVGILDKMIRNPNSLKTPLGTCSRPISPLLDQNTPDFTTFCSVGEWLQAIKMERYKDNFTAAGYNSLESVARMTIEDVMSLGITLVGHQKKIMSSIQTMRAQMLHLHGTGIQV
Calcium/calmodulin-dependent protein kinase type II subunit alpha (Homo sapiens), sequence (Q9UQM7 whole entry): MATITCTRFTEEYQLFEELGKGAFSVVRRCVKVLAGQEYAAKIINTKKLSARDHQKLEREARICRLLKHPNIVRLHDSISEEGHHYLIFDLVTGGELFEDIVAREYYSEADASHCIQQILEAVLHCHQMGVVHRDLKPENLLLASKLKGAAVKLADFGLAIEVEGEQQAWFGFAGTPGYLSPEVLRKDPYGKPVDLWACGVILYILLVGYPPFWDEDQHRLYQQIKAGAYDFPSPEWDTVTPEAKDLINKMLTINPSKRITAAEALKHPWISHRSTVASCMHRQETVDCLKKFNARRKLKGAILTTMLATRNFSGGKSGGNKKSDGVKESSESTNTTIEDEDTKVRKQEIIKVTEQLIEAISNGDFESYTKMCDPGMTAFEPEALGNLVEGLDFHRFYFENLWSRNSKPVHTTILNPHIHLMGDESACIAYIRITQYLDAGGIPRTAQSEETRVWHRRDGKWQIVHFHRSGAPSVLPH
Tyrosine-protein kinase Lyn (Homo sapiens), sequence (P07948 2-512 limits assumed): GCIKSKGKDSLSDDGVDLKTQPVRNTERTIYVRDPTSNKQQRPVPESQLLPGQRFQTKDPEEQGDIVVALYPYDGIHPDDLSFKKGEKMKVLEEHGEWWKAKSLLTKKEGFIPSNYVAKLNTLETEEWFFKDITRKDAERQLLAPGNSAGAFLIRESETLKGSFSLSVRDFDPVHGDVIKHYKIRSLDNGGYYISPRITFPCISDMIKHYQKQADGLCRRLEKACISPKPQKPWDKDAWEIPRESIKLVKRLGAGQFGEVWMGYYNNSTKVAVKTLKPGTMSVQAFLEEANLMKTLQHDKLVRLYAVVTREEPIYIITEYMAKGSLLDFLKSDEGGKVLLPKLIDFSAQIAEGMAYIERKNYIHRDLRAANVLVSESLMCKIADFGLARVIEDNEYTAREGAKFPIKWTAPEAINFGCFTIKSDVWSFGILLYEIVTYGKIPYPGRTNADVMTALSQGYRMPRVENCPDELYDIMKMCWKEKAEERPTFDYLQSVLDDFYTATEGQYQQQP

In general, inhibition refers to the relative decrease from the control value, in per cent. With `O=C(N[C@@H](C1CC1)C(F)(F)F)c1cc(-c2cnn3cc(-c4ccc(F)cc4)cnc23)cs1`, the inhibition stood at 0% in [1], 0% in experiment [2], 0% in experiment [5] and 6% in [6]. Further, the fold change (FC) in [3] turned out to be 0; in [4], 0.25.
Turning to `CNC(=O)c1ccccc1Oc1nc(Nc2cc(OC)c(OC)c(OC)c2)ncc1Br`, the fold change (FC) in experiment [7] amounted to 0.89; in experiment [9], 0; in experiment [10] it was 0.01; in experiment [11], 0.45. Besides, the inhibition (in experiment [8]; in the experiment filed under Homo sapiens) was 0% each time.
Regarding `CC(C)[C@H](NC(=O)c1cc(-c2cnn3cc(-c4ccc(OCCN5CCCCC5)cc4)cnc23)cs1)C(F)(F)F`, the fold change (FC) was determined as 1.02 in experiment [12] and 0 in [13].
